Assay [1] concerns the target T1, Histamine H1 receptor (Cavia porcellus, UniProt P31389). Nature of the assay: Antagonist activity at histamine H1 receptor in guinea pig ileum preincubated for 10 mins followed by histamine addition during 30 mins equilibration period with washing every 10 mins. As to conditions: read-out: pA2 (converted).
In assay [2] the target is Histamine H3 receptor (Rattus norvegicus) (UniProt Q9QYN8). As to the kind of experiment: Antagonist activity at rat histamine H3 receptor assessed as reduction in dopamine level in rat cortex at 3 mg/kg, sc administered for 5 consecutive days measured at 24 hrs post last dose by RIA or ELISA method. The assay is classed as organism-based. Summed up: (§1)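 Male rats aged 9-10 weeks (Wistar or Lewis, n = 8) received 3 mg kg⁻¹ per day s.c. for 5 days. Saline-dosed and ciproxifan-dosed groups were included. Rats were killed 24 h after the last injection. The cerebral cortex was dissected, frozen in liquid nitrogen, stored at -80 °C and homogenized in 3 volumes of water. Dopamine, noradrenaline and serotonin were measured by RIA; histamine by ELISA.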
Chain of Histamine H3 receptor (Rattus norvegicus) (Q9QYN8 whole entry): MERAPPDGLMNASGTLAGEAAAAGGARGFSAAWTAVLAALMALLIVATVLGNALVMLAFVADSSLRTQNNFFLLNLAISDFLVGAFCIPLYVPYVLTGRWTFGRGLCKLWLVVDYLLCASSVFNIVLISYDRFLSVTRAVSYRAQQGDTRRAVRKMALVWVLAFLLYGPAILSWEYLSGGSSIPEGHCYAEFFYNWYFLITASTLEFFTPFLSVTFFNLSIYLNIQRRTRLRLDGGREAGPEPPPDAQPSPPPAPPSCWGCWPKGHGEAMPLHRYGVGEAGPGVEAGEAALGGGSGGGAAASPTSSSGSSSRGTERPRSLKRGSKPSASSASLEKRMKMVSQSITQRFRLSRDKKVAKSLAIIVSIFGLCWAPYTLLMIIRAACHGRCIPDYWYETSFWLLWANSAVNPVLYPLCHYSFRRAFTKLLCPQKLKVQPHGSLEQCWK
(ELISA stands for enzyme-linked immunosorbent assay.)

Assay [3] has the same target. Nature of the assay: Antagonist activity at rat histamine H3 receptor assessed as reduction in serotonin level in rat cortex at 3 mg/kg, sc administered for 5 consecutive days measured at 24 hrs post last dose by RIA or ELISA method. The assay is classed as organism-based. The essentials:
as §1

The species named for a further assay is Homo sapiens. As to the kind of experiment: Selectivity ratio of Ki for recombinant human histamine H4 receptor expressed in CHO cell membranes to Ki for recombinant human histamine H3 receptor expressed in HEK293 cells. The assay is classed as cell-based.
Assay [4] deals with Histamine H3 receptor (Rattus norvegicus, UniProt Q9QYN8). As to the kind of experiment: Displacement of [3H]-Nalpha-Methylhistamine from rat histamine H3 receptor expressed in HEK293T cell membranes after 120 mins by liquid scintillation counting analysis. A general note: Loss of bound radioactivity is the signal in a displacement assay; it reports binding, not function.
Chain of Histamine H3 receptor (Rattus norvegicus, UniProt Q9QYN8) (Q9QYN8 whole entry): as above
The target in assay [5] is T2, Histamine H3 receptor (Cavia porcellus, UniProt Q9JI35). Nature of the assay: Antagonist activity at histamine H3 receptor in guinea pig jejunum assessed as effect on […] inhibition of electrically evoked contraction treated 20 mins after […] and measured after 1 hr equilibration followed by compound wash out every 10 mins. As to conditions: read-out: pA2 (converted). The assay is classed as tissue-based. The essentials: (§2)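 Guinea pig jejunum segments (2 cm) were electrically stimulated between platinum electrodes in Krebs buffer gassed with 95% O2/5% CO2 at 37 °C, with isotonic recording under 1.0 g tension. […] After 20 min, cumulative half-log (R)-α-methylhistamine concentration-response curves were recorded until the response stopped changing.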
T2 sequence (Q9JI35 whole entry): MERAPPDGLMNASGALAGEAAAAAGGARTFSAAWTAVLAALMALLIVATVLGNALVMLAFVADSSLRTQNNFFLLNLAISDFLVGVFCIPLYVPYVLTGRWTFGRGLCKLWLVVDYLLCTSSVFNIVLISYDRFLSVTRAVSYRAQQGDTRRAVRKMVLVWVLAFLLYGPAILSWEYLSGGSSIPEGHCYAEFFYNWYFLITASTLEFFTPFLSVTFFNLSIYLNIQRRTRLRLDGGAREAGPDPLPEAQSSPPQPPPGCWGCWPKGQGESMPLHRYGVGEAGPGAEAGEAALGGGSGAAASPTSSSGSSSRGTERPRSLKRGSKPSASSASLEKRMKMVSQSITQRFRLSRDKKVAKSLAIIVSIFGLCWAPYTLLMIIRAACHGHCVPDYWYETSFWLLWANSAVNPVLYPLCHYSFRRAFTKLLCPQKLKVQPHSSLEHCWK

Assay [6] concerns the target Histamine H3 receptor (Rattus norvegicus) (UniProt Q9QYN8). Nature of the assay: Antagonist activity at rat histamine H3 receptor assessed as reduction in histamine level in rat cortex at 3 mg/kg, sc administered for 5 consecutive days measured at 24 hrs post last dose by RIA or ELISA method. Type of assay: organism-based. The essentials:
as §1

For assay [7], the target named is Histamine H3 receptor (Homo sapiens, UniProt Q9Y5N1). As to the kind of experiment: Displacement of [3H]-Nalpha-Methylhistamine from recombinant human histamine H3 receptor expressed in HEK293 cells after 1 hr by liquid scintillation counting analysis. The assay is classed as cell-based.
Chain of Histamine H3 receptor (Homo sapiens, UniProt Q9Y5N1) (Q9Y5N1 whole entry): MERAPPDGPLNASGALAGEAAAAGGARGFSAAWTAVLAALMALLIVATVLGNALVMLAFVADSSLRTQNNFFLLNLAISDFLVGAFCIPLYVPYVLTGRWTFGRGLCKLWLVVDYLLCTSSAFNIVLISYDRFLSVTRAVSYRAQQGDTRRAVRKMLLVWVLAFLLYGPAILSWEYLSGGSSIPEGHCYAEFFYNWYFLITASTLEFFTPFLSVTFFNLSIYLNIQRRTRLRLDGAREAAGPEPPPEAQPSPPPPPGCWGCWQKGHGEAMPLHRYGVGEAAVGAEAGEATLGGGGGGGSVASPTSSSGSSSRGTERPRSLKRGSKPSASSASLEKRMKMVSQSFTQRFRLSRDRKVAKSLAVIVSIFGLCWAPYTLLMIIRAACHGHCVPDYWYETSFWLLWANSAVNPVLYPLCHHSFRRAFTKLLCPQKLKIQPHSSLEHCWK
Assay [8] relates to Rattus norvegicus. As to the kind of experiment: Reduction in pellet consumption in Wistar rat at 3 mg/kg, sc administered daily for 5 days relative to control. The assay is classed as functional. Further details: scale not given: the % may be the effect or the level left. Summed up: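 Male rats aged 9-10 weeks were housed singly in metabolic cages with free access to feed and water. Wistar rats were used for one compound and Lewis rats for the others. After 1 day of adaptation, baseline intake was averaged over 3 days. Dosing was 3 mg kg⁻¹ per day s.c. for 5 days (n = 8), with saline controls (0.2 ml per day). Intake was recorded each morning as g feed per 100 g body mass.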

Assay [9] relates to Rattus norvegicus. As to the kind of experiment: Effect on cerebral MAO activity in rat at 3 mg/kg, sc administered for 5 consecutive days measured at 24 hrs post last dose by radioisotopic assay. The assay is classed as functional, organism-based. Summed up:
(§3)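 Cortex from rats given 3 mg kg⁻¹ per day s.c. for 5 days (n = 8) was taken 24 h after the last dose and homogenized in water. HNMT, MAO-A and MAO-B were measured radioisotopically. MAO-A used 5-[2-14C]hydroxytryptamine as substrate; MAO-B used β-[ethyl-1-¹⁴C]phenylethylamine. Clorgyline and deprenyl (final 10^-9 M) were used as inhibitors. Protein was measured by the Lowry method.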

Assay [10] addresses Histamine H3 receptor (Rattus norvegicus) (UniProt Q9QYN8). Nature of the assay: Antagonist activity at rat histamine H3 receptor assessed as reduction in noradrenaline level in rat cortex at 3 mg/kg, sc administered for 5 consecutive days measured at 24 hrs post last dose by RIA or ELISA method. Type of assay: organism-based. Summed up:
as §1

Assay [11] deals with Rattus norvegicus. As to the kind of experiment: Effect on cerebral HNMT activity in rat at 3 mg/kg, sc administered for 5 consecutive days measured at 24 hrs post last dose by radioisotopic assay. Type of assay: functional, organism-based. Summed up: as §3
In the next assay the target is Histamine H4 receptor (Homo sapiens, UniProt Q9H3N8). As to the kind of experiment: Displacement of [3H]histamine from human recombinant histamine H4 receptor expressed in CHO cell membranes after 1 hrs by liquid scintillation counting analysis.
Chain of Histamine H4 receptor (Q9H3N8 whole entry): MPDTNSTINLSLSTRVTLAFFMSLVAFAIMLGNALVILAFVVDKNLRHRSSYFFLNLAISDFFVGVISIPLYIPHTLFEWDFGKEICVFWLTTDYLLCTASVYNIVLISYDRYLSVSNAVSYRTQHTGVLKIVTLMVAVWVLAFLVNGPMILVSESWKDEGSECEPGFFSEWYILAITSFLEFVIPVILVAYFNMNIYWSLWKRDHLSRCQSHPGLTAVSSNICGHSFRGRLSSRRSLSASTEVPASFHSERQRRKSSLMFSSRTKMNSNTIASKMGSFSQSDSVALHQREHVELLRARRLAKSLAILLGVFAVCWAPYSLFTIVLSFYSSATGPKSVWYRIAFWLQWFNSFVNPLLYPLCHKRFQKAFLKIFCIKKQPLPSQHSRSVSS
In assay [12] the target is T1, Histamine H1 receptor. As to the kind of experiment: (§4) Antagonist activity at histamine H1 receptor in guinea pig ileum preincubated for 10 mins followed by histamine addition during 30 mins equilibration period with washing every 10 mins. The assay is classed as tissue-based. As to conditions: read-out: pA2 (converted).
The target of assay [13] is T2, Histamine H3 receptor. Nature of the assay: Antagonist activity at histamine H3 receptor in guinea pig jejunum assessed as effect on […] inhibition of electrically evoked contraction treated 20 mins after […]. Type of assay: tissue-based. To be noted: read-out: pA2 (converted). The essentials:
as §2

The subject of assay [14] is Rattus norvegicus. Nature of the assay: Reduction in food consumption in Lewis rat at 3 mg/kg, sc administered daily for 5 days relative to control.
Assay [15] concerns the target Histamine H1 receptor (Cavia porcellus) (UniProt P31389). The assay is described as §4. The assay is classed as tissue-based.

The text below walks through data of ChEMBL document CHEMBL4480372, “Design, synthesis, and in vitro and in vivo characterization of 1-{4-[4-(substituted)piperazin-1-yl]butyl}guanidines and their piperidine analogues as histamine H3 receptor antagonists” (Medchemcomm, 2019).

The source made the active and inactive calls. The calls are words filed in the database; no cut-off is given here.

T1 sequence (P31389 whole entry): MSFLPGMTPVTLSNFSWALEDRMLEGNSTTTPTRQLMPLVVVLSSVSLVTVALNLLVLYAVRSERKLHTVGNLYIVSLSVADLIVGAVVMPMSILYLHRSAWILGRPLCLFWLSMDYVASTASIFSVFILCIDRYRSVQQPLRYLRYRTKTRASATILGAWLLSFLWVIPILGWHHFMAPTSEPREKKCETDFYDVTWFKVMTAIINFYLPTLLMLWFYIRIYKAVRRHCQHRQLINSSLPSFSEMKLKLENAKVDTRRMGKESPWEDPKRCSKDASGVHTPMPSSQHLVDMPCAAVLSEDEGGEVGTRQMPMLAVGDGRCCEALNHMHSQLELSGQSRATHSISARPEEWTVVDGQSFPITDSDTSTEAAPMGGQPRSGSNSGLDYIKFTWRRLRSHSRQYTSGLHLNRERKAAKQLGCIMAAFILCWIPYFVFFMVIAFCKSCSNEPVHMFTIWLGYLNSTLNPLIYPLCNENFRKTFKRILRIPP
Chain of Histamine H1 receptor (Cavia porcellus) (P31389 whole entry): as above

As to `N=C(N)N(CCCCN1CCN(CCCCCCCOc2ccccc2)CC1)Cc1ccc(C(F)(F)F)cc1`, the Kb at Histamine H1 receptor [1] is 347 nM.

Broadly, the Ki is a dissociation constant, usually derived from enzyme kinetics or from competition with a known ligand. With `N=C(N)N(CCCCN1CCN(CCCCCCCOc2ccccc2)CC1)Cc1ccc([N+](=O)[O-])cc1`, the result in assay [2] and in [3] was Active. For the same compound, the Kb at Histamine H1 receptor [1] was 224 nM; at Histamine H3 receptor [5] it was 3.72 nM. Besides, in the assay filed under Homo sapiens, the Ratio Ki was 8.3. The Ki was 15.8 nM on Histamine H3 receptor [4], 145 nM on Histamine H3 receptor [7] and 1200 nM at Histamine H4 receptor. Further, the result (in [6]; in the assay with Rattus norvegicus [9]; in assay [10]; in the assay on Rattus norvegicus [11]) was inactive. Further, the Activity in the assay with Rattus norvegicus [8] is 10%.

`N=C(N)N(CCCCC1CCN(CCCCCCCOc2ccccc2)CC1)Cc1ccc(C(F)(F)F)cc1`: the Kb on Histamine H1 receptor [12] is 126 nM; on Histamine H3 receptor [13], 4.47 nM.

As for `N#C/N=C(\N)N(CCCCN1CCN(CCCCCCCOc2ccccc2)CC1)Cc1ccccc1`, the Kb is 107 nM at Histamine H1 receptor [12] and 50.1 nM at Histamine H3 receptor [13].

Consider `N=C(N)N(CCCCN1CCN(CCCCCCCOc2ccccc2)CC1)Cc1ccccc1`, for which the outcome (in assay [2]; in assay [3]; in the assay with Rattus norvegicus [14]) was Active. In addition, the Kb at Histamine H1 receptor [1] was 200 nM. In addition, the Ratio Ki in the assay listed under Homo sapiens turned out to be 20.9. Also, the Ki is 12.6 nM on Histamine H3 receptor [4], 158 nM at Histamine H3 receptor [7] and 3240 nM on Histamine H4 receptor. In addition, the result (in assay [6]; in the assay on Rattus norvegicus [9]; in [10]; in the assay with Rattus norvegicus [11]) was inactive.

`S=C(NC1CCCCC1)N1CCC(c2cnc[nH]2)CC1` [THIOPERAMIDE]: at Histamine H3 receptor [13], the Kb was 1.05 nM.

On to `N=C(NCCCCN1CCN(CCCCCCCOc2ccccc2)CC1)NCc1ccc(C(F)(F)F)cc1`, for which the figures for the Kb at Histamine H1 receptor [12] and on Histamine H3 receptor [13] were 66.1 nM and 10.7 nM, respectively.

For `O=C(c1ccc(OCCCc2c[nH]cn2)cc1)C1CC1`, the result in the assay on Rattus norvegicus [14] was Active.

In the case of `N=C(N)N(CCCCN1CCN(CCCCCCCOc2ccccc2)CC1)Cc1ccc(Cl)cc1`, the outcome in [2] and in assay [3] was Active. Also, the figures for the Kb at Histamine H1 receptor [1] and on Histamine H3 receptor [5] were 240 nM and 15.8 nM, respectively. Further, the Ratio Ki in the assay listed under Homo sapiens came out at 3.9. For the same compound, the Ki on Histamine H3 receptor [4] is 25.1 nM; on Histamine H3 receptor [7] it was 275 nM; at Histamine H4 receptor it was 1070 nM. The result (in assay [6]; in the assay with Rattus norvegicus [9]; in assay [10]; in the assay with Rattus norvegicus [11]) was inactive. The Activity in the assay on Rattus norvegicus [14] is on record as 13.5%.

In the case of `N=C(NCCCCN1CCN(CCCCCCCOc2ccccc2)CC1)NCc1ccccc1`, the Kb on Histamine H1 receptor [12] was 79.4 nM; on Histamine H3 receptor [13], 7.94 nM.

As to `c1ccc(OCCCCCCCN2CCN(CCCCCCCOc3ccccc3)CC2)cc1`, in assay [15], the pA2 result is “inactive”. The Kb on Histamine H3 receptor [13] is 1660 nM.

Consider `N=C(N)N(CCCCN1CCN(CCCCN(Cc2ccc(C(F)(F)F)cc2)C(=N)N)CC1)Cc1ccc(C(F)(F)F)cc1`, for which the Kb on Histamine H1 receptor [12] was 60.3 nM; at Histamine H3 receptor [13], 10.2 nM.

Consider `N=C(N)N(CCCCN1CCC(CCCCCCCOc2ccccc2)CC1)Cc1ccc(C(F)(F)F)cc1`, for which the Kb at Histamine H1 receptor [12] was 64.6 nM; on Histamine H3 receptor [13], 12.6 nM.

`N=C(N)N(CCCCCCCOc1ccccc1)Cc1ccccc1`: the Kb on Histamine H1 receptor [12] was 158 nM; on Histamine H3 receptor [13], 1660 nM.
